According to ChEMBL document CHEMBL1135551, “N-Acylvanillamides: development of an expeditious synthesis and discovery of new acyl templates for powerful activation of the vanilloid receptor” (J Med Chem, 2002):
pEC50: −log10 of the molar value.

Columns and labels:
[1] = molecular target: T1, Transient receptor potential cation channel subfamily V member 1 (Homo sapiens, UniProt Q8NER1); test: Percent absolute effect obtained with ionomycin, measured by the entry of [Ca2+] into human embryonic kidney HEK293 cells overexpressing hVR1; format: functional, cell-based
How it was run: (§1)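 HEK-293 cells overexpressing human VR1, grown in MEM with nonessential amino acids, 10% FCS, 0.2 mM glutamine at 37 °C; plated on poly-L-lysine a day before. Cells loaded 2 h at 25 °C with 4 µM Fluo-3 methyl ester, washed, trypsinized, suspended in Tyrode pH 7.4 without BSA.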

[2] = molecular target: T1, Transient receptor potential cation channel subfamily V member 1; test: Concentration necessary to induce a relative half-maximal response measured by the entry of [Ca2+] into human embryonic kidney HEK293 cells overexpressing the human VR1; format: functional, cell-based; how it was run: as §1

T1 sequence (Q8NER1 whole entry): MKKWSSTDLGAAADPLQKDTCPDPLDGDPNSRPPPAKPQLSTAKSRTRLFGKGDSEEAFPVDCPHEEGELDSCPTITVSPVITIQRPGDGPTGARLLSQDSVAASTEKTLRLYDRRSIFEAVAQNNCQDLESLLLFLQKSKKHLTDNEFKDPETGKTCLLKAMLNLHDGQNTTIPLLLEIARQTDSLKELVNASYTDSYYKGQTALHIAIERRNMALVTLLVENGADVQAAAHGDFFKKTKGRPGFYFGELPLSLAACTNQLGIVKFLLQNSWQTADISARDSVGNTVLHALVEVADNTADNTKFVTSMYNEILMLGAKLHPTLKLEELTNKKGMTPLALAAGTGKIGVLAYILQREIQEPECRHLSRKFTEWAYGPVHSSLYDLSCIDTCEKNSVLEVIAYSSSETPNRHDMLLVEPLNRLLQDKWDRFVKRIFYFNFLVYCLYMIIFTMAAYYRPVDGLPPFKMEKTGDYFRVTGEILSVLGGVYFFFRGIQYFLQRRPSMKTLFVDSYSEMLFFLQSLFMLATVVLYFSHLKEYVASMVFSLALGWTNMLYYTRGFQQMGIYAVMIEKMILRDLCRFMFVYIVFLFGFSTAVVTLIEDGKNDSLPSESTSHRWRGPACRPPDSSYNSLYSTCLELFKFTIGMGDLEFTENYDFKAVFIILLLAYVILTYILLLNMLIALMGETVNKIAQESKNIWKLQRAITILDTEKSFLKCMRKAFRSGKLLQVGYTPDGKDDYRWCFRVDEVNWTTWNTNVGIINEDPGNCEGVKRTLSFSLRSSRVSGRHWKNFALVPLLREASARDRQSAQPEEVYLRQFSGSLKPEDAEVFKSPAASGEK

Row | Compound | Response [1] [%] | pEC50 [2]
1 | C/C=C/C=C/C(=O)NCc1ccc(O)c(OC)c1 | 34.6 | 
2 | C=C(C)[C@H]1CC=C(C(=O)NCc2ccc(O)c(OC)c2)CC1 | 74.5 | 6.10
3 | C=C(C)[C@@H]1CC[C@]2(C(=O)NCc3ccc(O)c(OC)c3)CC[C@]3(C)[C@H](CC[C@@H]4[C@@]5(C)CC[C@H](O)C(C)(C)[C@@H]5CC[C@]43C)[C@@H]12 | 88.6 | 6.90
4 | COc1cc(CNC(=O)CCCCCCCCCCCCCCCCCCC(=O)NCc2ccc(O)c(OC)c2)ccc1O | 83.4 | 6.30
5 | CCCCCCC(=O)CCCCCCCCCCC(=O)NCc1ccc(O)c(OC)c1 | 67 | 8.20
6 | CCCCCCCC[C@H]1C[C@H]1CCCCCCCCCCCC(=O)NCc1ccc(O)c(OC)c1 | 91 | 7.10
7 | COc1cc(CNC(=O)CCCC/C=C/C(C)C)ccc1O | 65.4 | 
8 | COc1cc(CNC(=O)[C@H]2[C@@H](C=C(C)C)C2(C)C)ccc1O | 85 | 6.70
9 | CCCCCC[C@@H](O)CCCCCCCCCCC(=O)NCc1ccc(O)c(OC)c1 | 69.7 | 8.30
10 | COc1cc(CNC(=O)C2CC2(C)CCCC(C)CCCC(C)CCCC(C)C)ccc1O (configuration not stated) | 91.2 | 8.60
11 | CCCCCCCC[C@@H]1C[C@@H]1CCCCCCCC(=O)NCc1ccc(O)c(OC)c1 | 86.7 | 8.90
12 | C=CCCCCCCCCC(=O)NCc1ccc(O)c(OC)c1 | 85 | 8.70
13 | COc1cc(CNC(=O)CC[C@H](C)[C@@H]2CC[C@H]3[C@@H]4[C@@H](O)C[C@H]5C[C@@H](O)CC[C@@]5(C)[C@H]4C[C@@H](O)[C@]32C)ccc1O | 5.8 | 
14 | CCCCCCCC/C=C\CCCCCCCCCCC(=O)NCc1ccc(O)c(OC)c1 | 91.4 | 8.50
15 | CCCCC/C=C\C/C=C\C/C=C\C/C=C\CCCC(=O)NCc1ccc(O)c(OC)c1 | 74.8 | 9.30
16 | CCCCCCCCC#CCCCCCCCC(=O)NCc1ccc(O)c(OC)c1 | 73.7 | 7.90
17 | COc1cc(CNC(=O)[C@@]2(C)CCC[C@@]3(C)[C@H]2CC=C2C=C(C(C)C)CC[C@@H]23)ccc1O | 37.5 | 

Row | Compound | Response [1] [%] | pEC50 [2]
18 | CCCCCCCC/C=C\CCCCCCCC(=O)NCc1ccc(O)c(OC)c1 [OLVANIL] | 67.2 | 9.30
19 | COc1cc(CNC(=O)/C=C(C)/C=C/C=C(C)/C=C/C2=C(C)CCCC2(C)C)ccc1O | 92.6 | 8.40
20 | COc1cc(CNC(=O)CCCCCCCCC2CC2)ccc1O | 96.2 | 8.50
21 | C=C(C(=O)NCc1ccc(O)c(OC)c1)[C@H]1CC[C@]2(C)CCC[C@](C)(O)[C@H]2C1 | 78.9 | 6.70
22 | COc1cc(CNC(=O)/C=C(\C)CCC=C(C)C)ccc1O | 70.9 | 7.40
23 | CCCCCC[C@@H](O)C/C=C\CCCCCCCC(=O)NCc1ccc(O)c(OC)c1 | 85 | 8.50
24 | COc1cc(CNC(=O)C2C(C(=O)NCc3ccc(O)c(OC)c3)[C@H]3C=C[C@@H]2C3)ccc1O (stereo in doubt; trans) | 37.2 | 
25 | CCCCCC[C@@H](O)CC1CC1CCCCCCCC(=O)NCc1ccc(O)c(OC)c1 (some centres not stated) | 98 | 8.30
26 | COc1cc(CNC(=O)C2C(C(=O)NCc3ccc(O)c(OC)c3)[C@H]3C=C[C@@H]2C3)ccc1O (stereo in doubt; cis) | 16.4 | 
27 | COc1cc(CNC(=O)[C@]23CC[C@@H](C)[C@H](C)[C@H]2C2=CC[C@@H]4[C@@]5(C)CC[C@H](O)C(C)(C)[C@@H]5CC[C@@]4(C)[C@]2(C)CC3)ccc1O | 14.3 | 
28 | COc1cc(CNC(=O)/C=C(\C)CCC[C@H](C)CCC[C@H](C)CCCC(C)C)ccc1O | 85 | 8.70
29 | CCCCCCCCCCCCCCCCCC(=O)NCc1ccc(O)c(OC)c1 | 32.4 | 
30 | COc1cc(CNC(=O)CCCCCCCC/C=C/CCCCCCCCC(=O)NCc2ccc(O)c(OC)c2)ccc1O | 85.7 | 8.80
31 | COc1cc(CNC(=O)/C=C(\C)CC/C=C(\C)CCC=C(C)C)ccc1O | 79.9 | 9.30
32 | CCCCCC[C@H](C/C=C\CCCCCCCC(=O)NCc1ccc(O)c(OC)c1)OC(C)=O | 93.5 | 
33 | CCCCCC/C=C/C#CCCCCCCCC(=O)NCc1ccc(O)c(OC)c1 | 70.7 | 8.90
